Assay results as given in ChEMBL document CHEMBL2390889, “Synthesis and anticancer activity of acyl thioureas bearing pyrazole moiety” (2013).

Experiments:
Type in all cases: functional
HepG2 [1] = experiment: Anticancer activity against human HepG2 cells assessed as viable cells at 10^-5 M after 48 hrs by XTT assay relative to control; conditions: HepG2, 48 h, read-out: Activity
How it was run: (§1)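 DLD-1, HepG2 and Jurkat cells were grown in low-glucose DMEM with 10% FBS, 1% L-glutamine, 100 IU/mL penicillin and streptomycin at 37 °C under 5% CO2. They were seeded at 10 × 10^4 cells/well and treated with a 10-fold dilution series from 10^-4 to 10^-8 M for 24 or 48 h. XTT was then added, absorbance read at 450 nm after 4 h, and viability expressed as % of untreated control (set to 100%).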

HepG2 [2] = experiment: Anticancer activity against human HepG2 cells assessed as viable cells at 10^-4 M after 48 hrs by XTT assay relative to control; conditions: HepG2, 48 h, read-out: Activity; how it was run: as §1
DLD-1 [3] = experiment: Anticancer activity against human DLD1 cells assessed as viable cells at 10^-5 M after 48 hrs by XTT assay relative to control; conditions: DLD-1, 48 h, read-out: Activity; how it was run: as §1
DLD-1 [4] = experiment: Anticancer activity against human DLD1 cells assessed as viable cells at 10^-4 M after 48 hrs by XTT assay relative to control; conditions: DLD-1, 48 h, read-out: Activity; how it was run: as §1
Jurkat [5] = experiment: Anticancer activity against human Jurkat cells assessed as viable cells at 10^-5 M after 48 hrs by XTT assay relative to control; conditions: read-out: Activity; how it was run: as §1
Jurkat [6] = experiment: Anticancer activity against human Jurkat cells assessed as viable cells at 10^-4 M after 48 hrs by XTT assay relative to control; conditions: read-out: Activity; how it was run: as §1
HepG2 [7] = experiment: Anticancer activity against human HepG2 cells assessed as viable cells at 10^-5 M after 24 hrs by XTT assay relative to control; conditions: HepG2, 24 h, read-out: Activity; how it was run: as §1
HepG2 [8] = experiment: Anticancer activity against human HepG2 cells assessed as viable cells at 10^-4 M after 24 hrs by XTT assay relative to control; conditions: HepG2, 24 h, read-out: Activity; how it was run: as §1
DLD-1 [9] = experiment: Anticancer activity against human DLD1 cells assessed as viable cells at 10^-4 M after 24 hrs by XTT assay relative to control; conditions: DLD-1, 24 h, read-out: Activity; how it was run: as §1
DLD-1 [10] = experiment: Anticancer activity against human DLD1 cells assessed as viable cells at 10^-5 M after 24 hrs by XTT assay relative to control; conditions: DLD-1, 24 h, read-out: Activity; how it was run: as §1
Jurkat [11] = experiment: Anticancer activity against human Jurkat cells assessed as viable cells at 10^-5 M after 24 hrs by XTT assay relative to control; conditions: read-out: Activity; how it was run: as §1
Jurkat [12] = experiment: Anticancer activity against human Jurkat cells assessed as viable cells at 10^-4 M after 24 hrs by XTT assay relative to control; conditions: read-out: Activity; how it was run: as §1

SMILES	viability at 10 µM (HepG2 [1]) [%]	viability at 100 µM (HepG2 [2]) [%]	viability at 10 µM (DLD-1 [3]) [%]	viability at 100 µM (DLD-1 [4]) [%]	viability at 10 µM (Jurkat [5]) [%]	viability at 100 µM (Jurkat [6]) [%]	viability at 10 µM (HepG2 [7]) [%]	viability at 100 µM (HepG2 [8]) [%]	viability at 100 µM (DLD-1 [9]) [%]	viability at 10 µM (DLD-1 [10]) [%]	viability at 10 µM (Jurkat [11]) [%]	viability at 100 µM (Jurkat [12]) [%]
Cc1ccc(NC(=S)NC(=O)c2nn(-c3ccccc3)c(-c3ccccc3)c2C(=O)c2ccccc2)cc1	27.7	25.9	48.5	40.2	14.2	12.5	51.6	49.2	57.1	65.1	50.3	30
Cc1ccccc1NC(=S)NC(=O)c1nn(-c2ccccc2)c(-c2ccccc2)c1C(=O)c1ccccc1	22.8	20.8	45.6	41.3	51.2	76.6	33.3	29.1	55.3	63.2	100	100
COc1ccc(NC(=S)NC(=O)c2nn(-c3ccccc3)c(-c3ccccc3)c2C(=O)c2ccccc2)cc1	27.9	22.6	68.2	62.1	87.5	8.98	42	36.5	71.2	80.5	37.8	31.1
O=C(NC(=S)Nc1ccc(F)cc1)c1nn(-c2ccccc2)c(-c2ccccc2)c1C(=O)c1ccccc1	30.1	23.6	60.2	51.5	47.8	67.6	54.2	50.1	62.5	75.1	100	100
O=C(NC(=S)Nc1ccc(Cl)cc1)c1nn(-c2ccccc2)c(-c2ccccc2)c1C(=O)c1ccccc1	24.9	24.8	55.2	49.2	90	24.2	53.7	49.5	60.5	73.3	56.3	57.3
O=C(NC(=S)Nc1ccc(Br)cc1)c1nn(-c2ccccc2)c(-c2ccccc2)c1C(=O)c1ccccc1	27.8	27.2	62.5	50.1	87.5	40.1	51.5	55.2	65.2	78.1	100	78.1
O=C(NC(=S)Nc1cccc2ccccc12)c1nn(-c2ccccc2)c(-c2ccccc2)c1C(=O)c1ccccc1	51.2	49.9	75.5	70.6	14.5	8.24	85.5	78.7	74.2	82.2	46	36.4
NC(=O)c1ccc(NC(=S)NC(=O)c2nn(-c3ccccc3)c(-c3ccccc3)c2C(=O)c2ccccc2)cc1	27.3	22.9	95.2	96.6	66.3	39.2	44.2	38.1	100	100	100	100
O=C(NC(=S)NCc1ccccc1)c1nn(-c2ccccc2)c(-c2ccccc2)c1C(=O)c1ccccc1	40.6	39.8	65.5	55.9	23.1	17.9	56.4	49.2	64.2	75.2	34.7	36.6
O=C(NC(=S)Nc1ncccn1)c1nn(-c2ccccc2)c(-c2ccccc2)c1C(=O)c1ccccc1	31.2	28.8	81.4	75.5	28	23.4	51.1	44.3	80.4	88.5	100	86.2
O=C(NC(=S)Nc1ccccc1)c1nn(-c2ccccc2)c(-c2ccccc2)c1C(=O)c1ccccc1	23.7	21.8	55.4	60.6	67.6	6	42.1	38.2	71.3	75.5	30	23.3
